Compounds with a hit are over-represented: about 1.6% of the library has one in this group of screens.
LMPTP block: LMPTP phosphatase inhibitors, primary screen, biochemical, fluorescence intensity, uHTS. Low molecular weight phosphotyrosine protein phosphatase (Homo sapiens), P24666. recombinant LMPTP-A, OMFP fluorogenic substrate. inhibition, % at 20 µM. 360,000 tested, 0.22% active. AID 651560, 2012;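 active = compounds that cut the enzyme signal by at least half of the control window in the single-dose screen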
Target sequence (P24666 whole entry, looked up): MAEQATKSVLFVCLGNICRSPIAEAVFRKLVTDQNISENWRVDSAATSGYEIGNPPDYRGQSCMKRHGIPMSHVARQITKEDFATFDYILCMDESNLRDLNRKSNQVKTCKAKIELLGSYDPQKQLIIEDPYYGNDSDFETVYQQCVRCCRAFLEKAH
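Buffer or medium: Bis-Tris pH 6.0, DTT, detergent; Assay system: LMPTP-A enzyme; Quantity: 0.625 nM enzyme; Detection: endpoint fluorescence intensity; Times: 50 min dark incubation at room temperature; Controls: substrate-only low control, DMSO enzyme-plus-substrate high control; Doses: single 20 µM dose; Read-out: percent inhibition versus substrate-only and uninhibited controls; Reagent: 400 µM OMFP.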
STEP block: STEP phosphatase inhibitors, primary screen, biochemical, fluorescence intensity, uHTS. inhibition, % at 20 µM. recombinant STEP, OMFP fluorogenic substrate. 360,000 tested, 0.25% active. Tyrosine-protein phosphatase non-receptor type 5 (Homo sapiens), P54829;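 active = inhibition at 20 µM, scaled per plate between control wells, above about 37%, limit read from the data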
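Also added – OMFP at 25 µM · Test system – STEP tyrosine phosphatase · Technique – FITC-channel fluorescence of OMFP product · Schedule – 20 min at room temperature, dark · Evaluation – control-normalized % inhibition with plate pattern correction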
DNMT1 inh: human DNMT1 methyltransferase inhibitors, primary screen, biochemical, molecular beacon, fluorescence, HinP1I cleavage, uHTS. inhibition (reported as % activation of signal), % at 10 µM. 360,000 tested, 0.83% active. AID 588458, 2011. DNA (cytosine-5)-methyltransferase 1 (Homo sapiens), P26358; in the data active = inhibition above about 50%
F508del corr: F508del CFTR correction, initial screen, CFBE line, single point. CFBE cells, YFP halide quenching; stimulated with forskolin plus potentiator P3; % fluorescence drop versus neutral controls. 350,000 tested, 0.36% active. activity (quench increase), % at 7.58 µM;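 active = mean added fluorescence quench of at least 8% versus neutral control, with both replicates also reaching 8%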;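 also: cells transiently co-express mutant CFTR-F508del with the halide-sensitive YFP; corrector assay measuring rescue of mutant channel to the surface after 24 h compound exposure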
SUMO1 PPI mod: modulators of SUMO1 protein-protein interactions, primary screen, biochemical, uHTS. Small ubiquitin-related modifier 1 (Homo sapiens), P63165. SUMO1 binding to a labelled peptide, TR-FRET, 1 h. inhibition, % at 20 µM. 360,000 tested, 0.33% active. AID 602429, 2012; in the data active = inhibition above about 37%
Target sequence (P63165 whole entry, looked up): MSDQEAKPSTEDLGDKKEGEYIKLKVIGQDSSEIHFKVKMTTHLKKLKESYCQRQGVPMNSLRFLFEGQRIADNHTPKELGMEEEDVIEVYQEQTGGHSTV
Scp-1 inhibitor: Scp-1 phosphatase inhibitors, primary screen, biochemical, colorimetric, uHTS; 340,000 tested, 0.88% active; Recombinant Scp1, phosphopeptide, malachite green phosphate absorbance; inhibition, % at 20 µM; Carboxy-terminal domain RNA polymerase II polypeptide A small phosphatase 1 (Homo …;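 active = inhibition above about 50% at 20 µM, limit read from the data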
Target sequence (Q9GZU7 76-261 limits assumed): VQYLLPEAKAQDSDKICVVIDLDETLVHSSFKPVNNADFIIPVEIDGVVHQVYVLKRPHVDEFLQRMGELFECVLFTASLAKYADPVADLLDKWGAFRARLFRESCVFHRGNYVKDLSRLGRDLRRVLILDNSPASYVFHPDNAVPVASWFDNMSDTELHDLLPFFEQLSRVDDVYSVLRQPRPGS
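assay system = SCP-1 phosphatase catalytic domain, residues 76-261 | buffer or medium = 50 mM Tris acetate pH 5.5, 0.005% Tween-20, 10 mM MgCl2 | incubation = enzyme reaction 45 min at room temperature, colour 5 min, stabilisation 30 min | signal = Phosphate-binding colour reagent, absorbance read at 630 nm | measure = % inhibition at 20 µM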
Scp-1 conf: Scp-1 phosphatase inhibitors, retest, confirmation, biochemical, colorimetric, single concentration; shares compounds with Scp-1 inhibitor; recombinant SCP-1 catalytic domain, phosphate release, malachite green absorbance; inhibition, % at 20 µM; 2,500 tested, 61% active
Scp-1 MG ctr: colorimetric readout interference by compounds, confirmation, artefact control for Scp-1 inhibitor project, biochemical, single concentration; shares compounds with Scp-1 inhibitor; Colorimetric interference counterscreen, malachite green absorbance 630 nm; apparent inhibition (interference), % at 20 µM; 2,500 tested, under 10 active;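 also: compounds added after enzyme reaction finished so only phosphate colour detection is probed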
Scp1 DSF: Scp-1 binding by thermal shift, confirmation, orthogonal assay for Scp-1 inhibitor project, biophysical, differential scanning fluorimetry | shares compounds with Scp-1 inhibitor | Recombinant SCP1, Sypro Orange thermal shift Tm | thermal shift relative to vanadate control, % at 40 µM | 1,500 tested, 25% active;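 active = substances whose mean melting-temperature shift, as a percentage of the reference inhibitor's shift, reaches about 5.3%, limit read from the data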
Hits are given with their value; n = inactive; x = no result given.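 The calls were made as follows, unless noted: active = inhibition of at least 30% at 20 µM; inactive = the rest.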

SMILES | LMPTP block | STEP block | DNMT1 inh | F508del corr | SUMO1 PPI mod | Scp-1 inhibitor | Scp-1 conf | Scp-1 MG ctr | Scp1 DSF
C[C@]12CC[C@H](O)C[C@@H]1CC[C@@H]1[C@@H]2CC[C@@]2(C)[C@H]1CCC(=O)[C@]21CCCO1 | n | n | n | n | n | 82 | n | n | x
Nc1ccc2cccc(O)c2c1 | n | n | n | n | n | 55.9 | 53.8 | n | 12.6
CN(C)C(=O)C[C@@H]1CC[C@H]2[C@@H](COc3ccc(NC(=O)C4CCC4)cc3C(=O)N2C)O1 | x | x | x | n | x | x | x | x | x
C[C@H](CO)N1C[C@H](C)[C@@H](CN(C)CC2CC2)Oc2cc(C#C[C@@H](C)O)ccc2S1(=O)=O | x | x | x | n | x | x | x | x | x
C[C@H](CO)N1C[C@H](C)[C@H](CN(C)C(=O)Nc2ccc(C(F)(F)F)cc2)OCCCC[C@H](C)Oc2ccc(N(C)C)cc2C1=O | x | x | x | n | x | x | x | x | x
CCCC(=O)Nc1ccc2nc(SCC(=O)Nc3nccs3)sc2c1 | n | n | n | x | n | 102 | n | n | x
Cc1ccc(C)c(OCCn2ccnc2)c1 | n | n | n | x | n | 59 | 39 | n | n
COc1cccc(C(=O)c2cn(CC(=O)NCc3ccco3)c3nc(C)ccc3c2=O)c1 | n | n | n | n | n | 62 | 66 | n | n
CC(C[N+](C)(C)C)OC(=O)C1(c2ccccc2)CCCC1 (stereo not drawn) | n | n | n | n | n | 63.0 | n | n | x
CCCNC(=O)N[C@H]1CC[C@@H](CCn2cc(C3CCCC3)nn2)O[C@@H]1CO | x | x | x | n | x | x | x | x | x
O=C(CCCc1c[nH]c2ccccc12)Nc1ccc2ccccc2c1 | n | n | n | x | n | 59 | n | n | x
O=C(O)c1ccc2c(=O)n3c(nc2c1)/C(=C/c1ccc(Cl)c(Cl)c1)CC3 | n | n | n | n | n | 55.0 | n | n | x
Cn1ccsc1=NC(=O)c1ccc(=O)[nH]c1 | n | n | n | n | n | 94 | n | n | x
Cc1cc(NC(=O)CSCC(=O)N(c2cccc(Cl)c2)C(C(=O)NC2CCCCC2)c2ccc(O)c(O)c2)no1 (stereo not drawn) | n | n | n | x | n | 50 | n | n | x
CCNc1nc(-c2cc(C)n(Cc3ccco3)c2C)cs1 | n | n | n | n | n | n | x | x | x
O=C1c2cccc3cccc(c23)C(=O)N1c1nccs1 | n | n | n | x | n | n | x | x | x
CCOc1ccccc1-c1nc(-c2cc3ccc(C)cc3[nH]c2=O)no1 | n | n | n | x | n | 57.0 | 39.4 | n | n
O=C(CSc1nnc(-c2ccncc2)n1-c1ccccc1)N1CCN(c2ccc(Cl)cc2)CC1 | n | n | n | x | n | 98 | n | n | x
NC(=O)C1CCN(c2nc3ccccc3nc2NS(=O)(=O)c2ccc(Br)cc2)CC1 | n | n | n | n | n | n | x | x | x

Assay outcomes (PubChem BioAssay)
